Results taken from ChEMBL document CHEMBL1144203, “Synthesis and antiviral evaluation of acyclic azanucleosides developed from sulfanilamide as a lead structure” (Bioorg Med Chem, 2008).
The source made the active and inactive calls. The calls are words filed in the database; no cut-off is given here.

What was measured:
[1] = Cytotoxicity against MDCK cells assessed as alteration in cell morphology by MTS assay; format: cell-based, Canis lupus familiaris; conditions: dog
Summary of the method: (§1)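 Uninfected host cells were exposed to compound and examined under the microscope. MCC was the minimal compound concentration causing a microscopically detectable change in normal cell morphology.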

[2] = Cytotoxicity against MDCK cells assessed as decrease in cell viability by MTS assay; format: cell-based, Canis lupus familiaris; conditions: dog
Summary of the method: (§2)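 Uninfected host cells were exposed to compound. CC50 was taken as the concentration giving a 50% fall in cell viability, measured by a colorimetric formazan-based MTS assay.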

[3] = system: MDCK; test: Cytotoxicity against MDCK cells assessed as decrease in cell viability upto 100 uM by MTS assay; format: cell-based, Canis lupus familiaris; conditions: dog
[4] = Cytotoxicity against CRFK cells assessed as decrease in cell viability upto 100 uM by MTS assay; format: cell-based, Felis catus; conditions: cat
[5] = system: HEL; test: Cytotoxicity against HEL cells assessed as decrease in cell viability upto 100 uM by MTS assay; format: cell-based; conditions: human
[6] = system: HeLa; test: Cytotoxicity against human HeLa cells assessed as decrease in cell viability upto 100 uM by MTS assay; format: functional, cell-based
Summary of the method: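 Uninfected HeLa host cells were tested up to 100 μM. CC50 is the concentration causing a 50% drop in cell viability by colorimetric formazan-based MTS assay. Alternatively, MCC is the minimal concentration giving microscopically detectable alteration of normal cell morphology.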

[7] = Cytotoxicity against african green monkey Vero cells assessed as alteration in cell morphology by MTS assay; format: cell-based; conditions: chlorocebus sabaeus; summary of the method: as §1
[8] = system: Human respirovirus 3; test: Antiviral activity against Parainfluenza 3 virus infected in Vero cells assessed as inhibition of virus-induced cytopathic effect at 100 uM by MTS assay; format: functional, organism-based
Summary of the method: (§3)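 Vero cell monolayers were infected with the virus in cell-based CPE assays. EC50 is the concentration giving 50% inhibition of virus-induced cytopathic effect, scored visually or by MTS formazan colorimetric cell-viability read-out. The highest concentration tested was 100 μM for most compounds and lower for a few.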

[9] = system: Mammalian orthoreovirus 1; test: Antiviral activity against Reovirus1 infected in Vero cells assessed as inhibition of virus-induced cytopathic effect at 100 uM by MTS assay; format: functional, organism-based; summary of the method: as §3
[10] = system: Sindbis virus; test: Antiviral activity against Sindbis virus infected in Vero cells assessed as inhibition of virus-induced cytopathic effect at 100 uM by MTS assay; format: functional, organism-based; summary of the method: as §3
[11] = system: Feline coronavirus; test: Antiviral activity against feline coronavirus infected in CRFK cells assessed as inhibition of virus-induced cytopathic effect at 100 uM by MTS assay; format: functional, organism-based
[12] = system: Felid alphaherpesvirus 1; test: Antiviral activity against feline herpes virus infected in CRFK cells assessed as inhibition of virus-induced cytopathic effect at 100 uM by MTS assay; format: functional, organism-based
[13] = system: Human alphaherpesvirus 1; test: Antiviral activity against HSV1 virus infected in HEL cells assessed as inhibition of virus-induced cytopathic effect at 100 uM by MTS assay; format: functional, organism-based
[14] = system: Human alphaherpesvirus 2; test: Antiviral activity against HSV2 virus infected in HEL cells assessed as inhibition of virus-induced cytopathic effect at 100 uM by MTS assay; format: functional, organism-based
[15] = system: Coxsackievirus B4; test: Antiviral activity against Coxsackievirus B4 infected in HeLa cells assessed as inhibition of virus-induced cytopathic effect at 100 uM by MTS assay; format: functional, organism-based
Summary of the method: (§4)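 HeLa cells were infected with the virus, and compounds were tested up to 100 μM. EC50 is the concentration that halves virus-induced cytopathic effect, read by visual CPE scoring or by MTS formazan colorimetric viability measurement.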

[16] = system: Respiratory syncytial virus; test: Antiviral activity against respiratory syncytial virus infected in HeLa cells assessed as inhibition of virus-induced cytopathic effect at 100 uM by MTS assay; format: functional, organism-based; summary of the method: as §4
[17] = system: Coxsackievirus B4; test: Antiviral activity against Coxsackievirus B4 infected in Vero cells assessed as inhibition of virus-induced cytopathic effect at 100 uM by MTS assay; format: functional, organism-based; summary of the method: as §3
[18] = system: Punta Toro virus; test: Antiviral activity against Punta Toro virus infected in Vero cells assessed as inhibition of virus-induced cytopathic effect at 100 uM by MTS assay; format: functional, organism-based; summary of the method: as §3
[19] = Cytotoxicity against CRFK cells assessed as decrease in cell viability by MTS assay; format: cell-based, Felis catus; conditions: cat; summary of the method: as §2
[20] = Cytotoxicity against HEL cells assessed as alteration in cell morphology by MTS assay; format: cell-based; conditions: human
Summary of the method: (§5)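 Uninfected host cells (HEL or HeLa) exposed to compounds […]. The minimal cytotoxic concentration (MCC) is the lowest concentration causing a microscopically detectable change in normal cell morphology. CC50 is the concentration giving a 50% fall in cell viability by the colorimetric formazan-based MTS assay.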

[21] = system: HeLa; test: Cytotoxicity against human HeLa cells assessed as alteration in cell morphology by MTS assay; format: functional; summary of the method: as §5
[22] = system: Coxsackievirus B4; test: Antiviral activity against Coxsackievirus B4 infected in Vero cells assessed as inhibition of virus-induced cytopathic effect by MTS assay; format: functional, organism-based; conditions: Enterovirus B
Summary of the method: (§6)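 Vero cell monolayers infected with Coxsackie B4 virus or Punta Toro virus, with test compounds at up to 100 μM. EC50 is the concentration giving 50% inhibition of virus-induced cytopathic effect (CPE), scored visually or from cell viability by the colorimetric formazan-based MTS assay.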

[23] = system: Punta Toro virus; test: Antiviral activity against Punta Toro virus infected in Vero cells assessed as inhibition of virus-induced cytopathic effect by MTS assay; format: functional, organism-based; summary of the method: as §6

Row | Structure (SMILES) | MCC [1] [µM] | CC50 [2] [µM] | Activity [3] | Activity [4] | Activity [5] | Activity [6] | Activity [8] | Activity [9] | Activity [10] | Activity [11] | Activity [12] | Activity [13] | Activity [14] | Activity [15] | Activity [16] | Activity [17] | Activity [18] | other results
1 | CC(N)C12CC3CC(CC(C3)C1)C2 (stereo not drawn) [RIMANTADINE] | > 100 | > 100 |  |  |  |  |  |  |  |  |  |  |  |  |  |  |  | 
2 | CC(=O)Nc1ccc(S(=O)(=O)N(CCOC(=O)C(C)(C)C)Cn2ccc(=O)[nH]c2=O)cc1 |  |  | Not Active | Not Active | Not Active | inactive | inactive | inactive | inactive | inactive | inactive | inactive | inactive | inactive | inactive | inactive | inactive | MCC [7]: 40 µM
3 | Nc1nc(O)c2ncn(COC(CO)CO)c2n1 [GANCICLOVIR] |  |  |  |  |  |  |  |  |  |  |  |  |  |  |  |  |  | CC50 [19]: > 100 µM; MCC [20]: > 100 µM
4 | O=c1[nH]c(=O)n([C@H]2C[C@H](O)[C@@H](CO)O2)cc1/C=C/Br [BRIVUDINE] |  |  |  |  |  |  |  |  |  |  |  |  |  |  |  |  |  | MCC [7]: > 250 µM; MCC [21]: > 250 µM; MCC [20]: > 250 µM
5 | CC(C)(C)C(=O)OCCN(Cn1ccc(=O)[nH]c1=O)S(=O)(=O)c1ccc([N+](=O)[O-])cc1 |  |  | Not Active |  | Not Active | inactive | inactive | inactive | inactive | inactive | inactive | inactive | inactive | inactive | inactive | inactive | inactive | CC50 [19]: 49 µM
6 | NC(=O)c1ncn([C@@H]2O[C@H](CO)[C@@H](O)[C@H]2O)n1 [RIBAVIRIN] | 100 | > 100 |  |  |  |  |  |  |  |  |  |  |  |  |  |  |  | MCC [7]: > 250 µM; MCC [21]: > 250 µM; MCC [20]: > 250 µM
7 | Cc1cn(CN(CCOC(=O)C(C)(C)C)S(=O)(=O)c2ccccc2[N+](=O)[O-])c(=O)[nH]c1=O |  |  | Not Active | Not Active | Not Active | inactive | inactive | inactive | inactive | inactive | inactive | inactive | inactive | inactive | inactive |  |  | EC50 [22]: 100 µM; EC50 [23]: 100 µM
8 | Nc1nc2c(ncn2COCCO)c(=O)[nH]1 [ACYCLOVIR] |  |  |  |  |  |  |  |  |  |  |  |  |  |  |  |  |  | MCC [20]: > 250 µM
9 | CC(=O)Nc1ccc(S(=O)(=O)N(CCOC(=O)C(C)(C)C)Cn2cc(C)c(=O)[nH]c2=O)cc1 |  |  | Not Active | Not Active | Not Active | inactive | inactive | inactive | inactive | inactive | inactive | inactive | inactive | inactive | inactive | inactive | inactive | MCC [7]: 40 µM
10 | CC(C)(C)C(=O)OCCN(Cn1cc(F)c(=O)[nH]c1=O)S(=O)(=O)c1ccccc1[N+](=O)[O-] | 4 | > 100 |  |  | Not Active | inactive | inactive | inactive | inactive | inactive | inactive | inactive | inactive | inactive | inactive | inactive | inactive | CC50 [19]: 14 µM
11 | Nc1ncnc2c1ncn2C[C@H](O)CO [(S)-DHPA] |  |  |  |  |  |  |  |  |  |  |  |  |  |  |  |  |  | MCC [7]: > 250 µM; MCC [21]: > 250 µM
12 | NC12CC3CC(CC(C3)C1)C2 [AMANTADINE] | > 100 | > 100 |  |  |  |  |  |  |  |  |  |  |  |  |  |  |  | 
13 | Cc1cn(CN(CCOC(=O)C(C)(C)C)S(=O)(=O)c2ccc([N+](=O)[O-])cc2)c(=O)[nH]c1=O |  |  | Not Active |  | Not Active | inactive | inactive | inactive | inactive | inactive | inactive | inactive | inactive | inactive | inactive | inactive | inactive | CC50 [19]: 53 µM
14 | Cc1cn(CN(CCO)S(=O)(=O)c2ccc(N)cc2)c(=O)[nH]c1=O |  |  | Not Active | Not Active | Not Active | inactive | inactive | inactive | inactive | inactive | inactive | inactive | inactive | inactive | inactive | inactive | inactive | 
15 | CC(C)(C)C(=O)OCCN(Cn1cc(F)c(=O)[nH]c1=O)S(=O)(=O)c1ccc([N+](=O)[O-])cc1 | 20 | 69 |  |  | Not Active | inactive | inactive | inactive | inactive | inactive | inactive | inactive | inactive | inactive | inactive | inactive | inactive | CC50 [19]: 44 µM
16 | CC(C)(C)C(=O)OCCN(Cn1cc(F)c(=O)[nH]c1=O)S(=O)(=O)c1ccccc1N |  |  | Not Active | Not Active | Not Active | inactive | inactive | inactive | inactive | inactive | inactive | inactive | inactive | inactive | inactive | inactive | inactive | 
17 | Cc1cn(CN(CCOC(=O)C(C)(C)C)S(=O)(=O)c2cccc(N)c2)c(=O)[nH]c1=O |  |  | Not Active | Not Active | Not Active | inactive | inactive | inactive | inactive | inactive | inactive | inactive | inactive | inactive | inactive | inactive | inactive | 
18 | CCOC(=O)C1=C[C@@H](OC(CC)CC)[C@H](NC(C)=O)[C@@H](N)C1 [OSELTAMIVIR] | > 100 | > 100 |  |  |  |  |  |  |  |  |  |  |  |  |  |  |  | 
